This is a sample that favours compounds with a hit; in the whole collection about 1.4% have one here.
CASP6 VEID inh: human caspase-6 inhibitors, primary screen, biochemical, VEID-R110 fluorescence, single point, set 2; P55212; purified caspase-6, Z-VEID-R110 cleavage fluorescence; inhibition, % at 12.5 µM; 350,000 compounds, 0.53% hits; AID 686996, 2013;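 active = mean inhibition across replicates at least about 35%, with every replicate also reaching that limit, limit read from the data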;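 also: 0% = median of neutral control wells and 100% = no fluorescence left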
Target sequence (P55212 24-179 limits assumed): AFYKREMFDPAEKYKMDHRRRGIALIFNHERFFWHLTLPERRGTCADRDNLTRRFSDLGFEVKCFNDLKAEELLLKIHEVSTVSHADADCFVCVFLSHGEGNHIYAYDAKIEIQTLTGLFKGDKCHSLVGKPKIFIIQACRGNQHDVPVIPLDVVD
Target sequence (P55212 194-293 limits assumed): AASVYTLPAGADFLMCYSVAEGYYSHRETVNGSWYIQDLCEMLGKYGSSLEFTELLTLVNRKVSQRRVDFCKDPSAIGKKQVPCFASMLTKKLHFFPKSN
T cell modulator: modulators of CD8 T cell-vesicle binding, primary screen, mouse 2C CD8+ T cells, flow cytometry | 2C CD8+ T cell-vesicle binding; hits give low values | response (vesicle binding), % at 7 µM | 330,000 compounds, 0.068% hits;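 active = response, share of CD8 T cells binding vesicles, and their 90th percentile fluorescence all below set limits, cut at about 80% in these data, passing the limit was not always enough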;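 also: values below 100% mean blocked vesicle binding to the CD8+ T cells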
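Material: 2C TCR transgenic mouse naive CD8+ T cells, MACS-purified. Also added: QL9-charged Drosophila Ld/ICAM-1/B7-1 vesicles. Timing: binding 1.5 h at 37 °C. Measured by: high-throughput flow cytometry with anti-B7-1 and anti-CD8 staining. Read-out: percent CD8+ FL2 mean versus row control. Controls: Unloaded micro-vesicles (low), QL9 vesicles with 0.7% DMSO (high).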
Myeloid diff 2: induction of myeloid progenitor differentiation, primary screen, cell-based, flow cytometry, MLPCN library; AID 624256, 2012; calls only at 10 µM; 360,000 compounds, 1% hits; ER-HoxA9 myeloid progenitors, lysozyme-GFP differentiation;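 active = normalized GFP-positive differentiation at or above the plate's own cutoff, the solvent-only control mean plus 3 SD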;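 also: cells exposed to compound for four days before flow analysis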
Vif inh: HIV Vif self-association inhibitors, primary screen, imaging, HEK293T, single point; HEK293T cells, Vif self-association by quenched fluorescence, 24 h; AID 602346, 2012; 340,000 compounds, 0.35% hits; inhibition, % at 7.49 µM; in the data active = inhibition above about 50%, passing the limit was not always enough
* hit, by the source's call; i = inactive; ? = inconclusive; . = no result shown; + = active, no number.

SMILES	CASP6 VEID inh	T cell modulator	Myeloid diff 2	Vif inh
COc1ccccc1-c1cnc2c(c1)C(=O)N([C@@H](C)CO)C[C@H](C)[C@H](CN(C)C(=O)CN(C)C)O2	3	.	.	.
Cc1cc(/C=C2\SC(=O)N(C)C2=O)c(C)n1-c1ccc(O)cc1	2	96	i	-13
C[C@@H](NC(=O)C[C@@H]1C[C@H]2c3cc(NC(=O)Nc4ccccc4F)ccc3O[C@H]2[C@@H](CO)O1)c1ccccc1	1	.	.	.
CCC(C(=O)Nc1ncn[nH]1)(C(F)(F)F)C(F)(F)F	.	106	+	-6
CO[C@@H]1CN(C)C(=O)c2ccc(NC(=O)c3cc(C)on3)cc2OC[C@@H](C)N(C)C[C@@H]1C	-5	.	.	.
COc1ccc(Br)cc1CN(C)CC(=O)NCc1ccc(F)cc1	1	25	+	-9
O=C(COC(=O)Cc1cccc(C(F)(F)F)c1)NCc1ccco1	58*	398	i	10
C[C@H](CO)N1C[C@H](C)[C@H](CN(C)C(=O)CC2CC2)Oc2cc(-c3ccncc3)ccc2S1(=O)=O	2	.	.	.
Cc1ccccc1OCCSc1nnc(-c2ccncc2)n1C	.	90	i	7
O=C(Nc1ccc(F)cc1)N1CC(=O)N2[C@H](CO)[C@H](c3ccc(C#Cc4ccc(F)cc4)cc3)[C@@H]2C1	1	.	.	.
C[C@H](O)C#Cc1ccc2c(c1)O[C@@H](CN(C)C(=O)C1CCC1)[C@H](C)CN([C@@H](C)CO)S2(=O)=O	0	.	.	.
Cc1cc(O)ccc1Nc1nc(-c2cccs2)cs1	-1	254	+	0
C[C@H](CO)N1C[C@H](C)[C@H](CN(C)C(=O)c2cccc(F)c2)Oc2ncc(-c3cncnc3)cc2C1=O	3	.	.	.
O=C(c1ccco1)N1CCN(c2ncnc3c2nnn3Cc2ccccc2Cl)CC1	4	206	i	60*
O=C1/C(=C/C=C/c2ccco2)SC(=S)N1NS(=O)(=O)c1ccccc1	79*	495	i	2
C/C=C/c1cnc2c(c1)C(=O)N([C@H](C)CO)C[C@H](C)[C@H](CN(C)C(=O)NC1CCCC1)O2	1	.	.	.
Cc1cccc(NC(=O)c2sc3nc4c(c(-c5cccs5)c3c2N)CN(C)CC4)c1	.	392	+	7
Cc1ccccc1S(=O)(=O)NCC[C@@H]1CC[C@@H](NC(=O)C2CCCCC2)[C@@H](CO)O1	2	.	.	.
O=C1CCn2c1c(O)c1ccccc1c2=O	95*	.	?	0
Cc1ccc2c(c1)NC(=O)C(CC(=O)NCCCN1CCN(c3cc(Cl)ccc3C)CC1)O2 (configuration not stated)	2	343	+	7
O=[N+]([O-])c1cccc(Cn2cnc3c(=S)nc[nH]c32)c1	0	.	i	-8
CC(=O)c1c(C)[nH]c(C(=O)OCC(=O)NCc2ccc3c(c2)OCO3)c1C	1	337	+	-11
O=C(C[C@H]1C=C[C@@H](NC(=O)Nc2cc(F)ccc2F)[C@H](CO)O1)NCc1ccccn1	-3	.	.	.
N=c1c2c3c(sc2nc2n1CCC2)CCCC3	.	619	i	-17
COc1ccccc1NC(=O)COC(=O)c1cc2c(s1)CCC2	64*	.	i	-1
SMILES	CASP6 VEID inh	T cell modulator	Myeloid diff 2	Vif inh
CCC(C)Oc1cc(-c2ccnc(Nc3cccc(Cl)c3)n2)ccn1 (configuration not stated)	1	706	i	-6
CN(C(=O)CSc1nc(-c2ccc(C(C)(C)C)cc2)c(C#N)c(=O)[nH]1)C1CCCCC1	35*	860	i	-8
COc1ccc(/C=C/C(=O)NC(=S)NNC(=O)c2cccs2)cc1	-2	322	i	67*
COc1cc2c(cc1OC)CN(c1nc(CN3CCCCC3)nc3sc4c(c13)CCCC4)CC2	.	242	i	-15
CCCN1C=CC(=C/C=C(\C#N)C(=O)OCC)C=C1	.	313	.	.
COc1ccccc1NC(=O)C(C)OC(=O)CCC1CCCCC1 (configuration not stated)	53*	152	i	7
Cc1ccc(NC(=O)CCC(=O)NNC(=O)NC2CCCCC2)c(C)c1	-2	355	i	79*
N#Cc1ccsc1NC(=O)CSc1ncnc2ccccc12	.	536	+	3
Cc1ccccc1-c1nnc(SCC(=O)Nc2ccc3c(c2)OCCO3)n1N	0	400	+	-2
CC(C)N(C(=O)[C@H]1C[C@H](CC(=O)NCCN2CCOCC2)C(=O)N2CCc3c([nH]c4cc(-c5ccco5)ccc34)[C@]12C)C(C)C	-26	.	i	-2
CC(=O)Nc1nonc1-c1nc2ccccc2n1C	-1	201	i	80*
O=C(CSc1nnc(-c2ccco2)n1-c1ccccc1Cl)Nc1cccc(C(=O)O)c1	55*	256	i	-1
COc1cccc(C2NC(=O)NC(C)=C2C(=O)Nc2ccc(C)cc2)c1OC (configuration not stated)	2	440	+	3
O=S(=O)(c1ccc(NC(=S)Nc2ccc(OC(F)F)cc2)cc1)N1CCOCC1	.	218	+	-3
Cc1nc(N2C(=O)C(=O)/C(=C(/O)c3ccccc3)C2c2ccco2)sc1C (configuration not stated)	.	176	i	3
C[n+]1cccc2ccc3c(c21)OC(N)=C(C#N)C3c1ccccc1 (configuration not stated)	38*	i	i	.
COc1ccc(CNC(=O)Nc2cccs2)cc1OC	.	461	i	56*
CCOC(=O)COc1ccc(Br)cc1/C=C\c1[nH]c(=O)[nH]c(=O)c1[N+](=O)[O-]	56*	432	i	-7
COc1ccc(CC(N)c2csc(Nc3cc(NCCCO)ncn3)n2)cc1 (configuration not stated)	1	.	+	5
COc1cc(Br)c(C(=O)c2nccc3cc(OC)c(OC)cc23)cc1OC	97*	206	i	-9
Cc1ccc(NC(=O)CN2C(=O)N/C(=C\c3cccn3-c3cccc(C(=O)O)c3)C2=O)cc1	.	.	i	-4
CN1C(=O)c2cc(NC(=O)Cc3cccs3)ccc2OC[C@H]2O[C@@H](CC(=O)NCCc3ccncc3)CC[C@@H]21	-2	.	.	.
O=C1CC(/C=C/c2ccco2)=Nc2ccccc2N1	.	348	+	11
CCOC(=O)N1Cc2cc3ccccc3nc2C1	5	.	i	-7
c1ccc2c(c1)ncc1cccn12	.	378	i	-2

Screening data: PubChem BioAssay, several laboratories
